Measured values published in ChEMBL document CHEMBL3272120, “2,5,5-Trimethylthiazolidine-4-carboxylic acid, a D(-)-penicillamine-directed pseudometabolite of ethanol. Detoxication mechanism for acetaldehyde” (1978).
Calls of active or inactive are those of the source. The calls are words filed in the database; no cut-off is given here.

What was measured:
Rattus norvegicus [1] = assay: (§1) Detoxification of acetaldehyde in ethanol-1-[14C]-treated Sprague-Dawley rat assessed as [14C]-3-acetyl-2,5,5-trimethylthiazolidine-4-carboxylic acid excretion in urine by measuring administered dose of ethanol-1-[14C] at 8 mmol/kg, po administered with 65 mmol/kg ethanol-1-[14C] measured for 24 hrs by inverse isotope dilution method in presence of Ac2O relative to control; type: functional
Summary of the method: (§2)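 Male Sprague-Dawley rats (190–280 g), given the test agent 1 h before ethanol-1-14C (65 mmol/kg, 200 mg/mL in isotonic saline, 0.8–1.4 μCi/rat), or at the same time as it for the simultaneous-dosing lines. Held in metabolism cages for 24 h. Urine plus washings were filtered and 400 mg unlabeled carrier added. The mix was acetylated with Ac2O, purified by preparative TLC and recrystallized from EtOAc to constant specific activity. Radioactivity was then scintillation counted.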

Rattus norvegicus [2] = assay: Detoxification of acetaldehyde in aldehyde dehydrogenase inhibitor disuifiram/ethanol-treated rat assessed as reduction of blood acetaldehyde level at 8 mmol/kg, ip administered 1 hr prior to ethanol treatment measured after 1 hr by head space gas chromatographic analysis
Rattus norvegicus [3] = assay: (§3) Detoxification of acetaldehyde in ethanol-1-[14C]-treated Sprague-Dawley rat assessed as [14C]-3-acetyl-2-methylthiazolidine-4-carboxylic acid in urine by measuring administered dose of ethanol-1-[14C] at 10 mmol/kg, ip administered 1 hr prior to 65 mmol/kg ethanol-1-[14C] treatment measured for 24 hrs by inverse isotope dilution method in presence of Ac2O relative to control; type: functional; summary of the method: as §2
Rattus norvegicus [4] = assay: as §3, with “aldehyde dehydrogenase inhibitor disuifiram/ethanol-1-[14C]-treated” for “ethanol-1-[14C]-treated”, “acid excretion” for “acid”, “8.3” for “10”; type: functional; design: scale not given: the % may be the effect or the level left; summary of the method: as §2
Rattus norvegicus [5] = assay: as §3, with “acid excretion” for “acid”, “7.4” for “10”, “po” for “ip”; type: functional; summary of the method: as §2
Rattus norvegicus [6] = assay: as §1, with “8.1” for “8”; type: functional; summary of the method: as §2
Rattus norvegicus [7] = assay: as §3, with “[14C]-3-acetyl-2,5,5-trimethylthiazolidine-4-carboxylic” for “[14C]-3-acetyl-2-methylthiazolidine-4-carboxylic”, “acid excretion” for “acid”, “8.1” for “10”, “po” for “ip”; type: functional; summary of the method: as §2
Rattus norvegicus [8] = assay: as §3, with “[14C]-3-acetyl-2,5,5-trimethylthiazolidine-4-carboxylic” for “[14C]-3-acetyl-2-methylthiazolidine-4-carboxylic”, “acid excretion” for “acid”, “8.1” for “10”; type: functional; summary of the method: as §2
Rattus norvegicus [9] = assay: (§4) Detoxification of acetaldehyde in aldehyde dehydrogenase inhibitor disuifiram/ethanol-1-[14C]-treated Sprague-Dawley rat assessed as [14C]-3-acetyl-2,5,5-trimethylthiazolidine-4-carboxylic acid excretion in urine by measuring administered dose of ethanol-1-[14C] at 8.1 mmol/kg, po administered 1 hr prior to 65 mmol/kg ethanol-1-[14C] treatment measured for 24 hrs by inverse isotope dilution method in presence of Ac2O relative to control; type: functional; design: scale not given: the % may be the effect or the level left; summary of the method: as §2
Rattus norvegicus [10] = assay: as §4, with “2” for “8.1”, “ip” for “po”, “first dose at 0.25 hrs” for “1 hr”, “43.5” for “65”, “treatment followed by 4 doses of compound at 0.75 hrs, 3 hrs, 5 hrs, 7 hrs” for “treatment”; type: functional; design: scale not given: the % may be the effect or the level left
Rattus norvegicus [11] = assay: as §4, with “pargyline/ethanol-1-[14C]-treated” for “disuifiram/ethanol-1-[14C]-treated”, “ip” for “po”; type: functional; design: scale not given: the % may be the effect or the level left; summary of the method: as §2
Rattus norvegicus [12] = assay: as §4, with “pyrogallol/ethanol-1-[14C]-treated” for “disuifiram/ethanol-1-[14C]-treated”, “ip” for “po”; type: functional; design: scale not given: the % may be the effect or the level left; summary of the method: as §2

Question: How did the Activity (Rattus norvegicus [1]) turn out when `CC(=O)NC(C(=O)O)C(C)(C)S` (centres undefined) [N-ACETYL PENICILLAMINE] was run?
Answer: 0%

Question: And the Activity (Rattus norvegicus [2])?
Answer: inactive

Question: Which Activity (Rattus norvegicus [3]) does the source give for `N[C@@H](CS)C(=O)O` (stereo in doubt; 2) [CYSTEINE] here?
Answer: 0%

Question: And the Activity (Rattus norvegicus [4])?
Answer: 0%

Question: With `NC1CCSC1=O` (racemic) as the compound, how does the Activity (Rattus norvegicus [2]) read?
Answer: inactive

Question: `N[C@@H](CS)C(=O)O` (stereo in doubt; 2) was tested. Which Activity (Rattus norvegicus [2]) did it give?
Answer: inactive

Question: With `N[C@@H](CS)C(=O)O` (stereo in doubt) as the compound, how does the Activity (Rattus norvegicus [2]) read?
Answer: inactive

Question: For `NC(CCSSCCC(N)C(=O)O)C(=O)O` (racemic), which Activity (Rattus norvegicus [2]) is on record?
Answer: inactive

Question: For `NC(CCS)C(=O)O` (racemic), which Activity (Rattus norvegicus [2]) is on record?
Answer: inactive

Question: For `CC(=O)N[C@@H](CS)C(=O)O` [ACETYLCYSTEINE], which Activity (Rattus norvegicus [5]) is on record?
Answer: 0%

Question: What about the Activity (Rattus norvegicus [2]) of the same compound?
Answer: inactive

Question: For `CC(C)(S)[C@@H](N)C(=O)O` [PENICILLAMINE], which Activity (Rattus norvegicus [6]) is on record?
Answer: 0.4%

Question: What about the Activity (Rattus norvegicus [7]) of the same compound?
Answer: 1.2%

Question: What about the Activity (Rattus norvegicus [8]) of the same compound?
Answer: 0.5%

Question: And the Activity (Rattus norvegicus [9])?
Answer: 2.7%

Question: What about the Activity (Rattus norvegicus [10]) of the same compound?
Answer: 7.6%

Question: And the Activity (Rattus norvegicus [11])?
Answer: 3.3%

Question: What about the Activity (Rattus norvegicus [12]) of the same compound?
Answer: 1.1%

Question: And the Activity (Rattus norvegicus [2])?
Answer: Active
